ChEMBL document CHEMBL1671723, “Bioavailability and efficacy of levofloxacin against Francisella tularensis in the common marmoset (Callithrix jacchus)” (Antimicrob Agents Chemother, 2010)
Activity calls are given as the source filed them. The calls are words filed in the database; no cut-off is given here.

Tests used:
[1] = Half life in common marmoset at 40 mg/kg, po measured on day 1 by […] analysis; type: ADME, organism-based, Callithrix jacchus; set-up: dose 40 mg/kg, route oral; conditions: in vivo
Method in brief: (§1)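 Six marmosets (25–64 months, 310–560 g) received one oral 40 mg/kg levofloxacin dose in banana milkshake. Two groups of three were bled at 0.5, 2 and 6 h or at 1, 4 and 8 h. Lithium-heparin plasma was stored at −70°C and assayed by LC-MS/MS-ESI against a spiked-plasma calibration curve (0.1–50 μg/ml). PK parameters were derived from the pooled profile.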

Rhesus monkey [2] = assay: AUC (0 to infinity) in Rhesus monkey at 15 mg/kg by […] analysis; type: ADME, organism-based, Macaca mulatta, Plasma; set-up: time infinity, dose 15 mg/kg; conditions: in vivo
[3] = Cmax in common marmoset at 40 mg/kg, po BID measured on day 1 by […] analysis; type: ADME, organism-based, Callithrix jacchus; set-up: dose 40 mg/kg, route oral; conditions: in vivo
Method in brief: (§2)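 Marmosets were dosed orally with 40 mg/kg levofloxacin twice daily in banana milkshake for 7 days. On day 1, group A (n=3) was bled predose and at 1, 4 and 8 h, and group B (n=3) at 0.5, 2, 6 and 12 h. Heparinised plasma was stored at −70°C and measured by LC-MS/MS-ESI (calibration 0.1–50 μg/ml). PK parameters were calculated.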

Callithrix jacchus [4] = assay: AUC in common marmoset at 40 mg/kg, po measured on day 1 by […] analysis; type: ADME, organism-based, Plasma; set-up: dose 40 mg/kg, route oral; conditions: in vivo; method in brief: as §1
[5] = Tmax in human at 500 mg, po QD measured on day 10 by […] analysis; type: ADME, organism-based; conditions: in vivo
[6] = Half life in Rhesus monkey at 15 mg/kg followed by 4 mg/kg in 12 hrs dosing interval by LS/MS/MS analysis; type: ADME, organism-based, Macaca mulatta; conditions: in vivo
[7] = Cmax in Rhesus monkey at 15 mg/kg followed by 4 mg/kg in 12 hrs dosing interval by […] analysis; type: ADME, organism-based, Macaca mulatta; set-up: dose 15 mg/kg; conditions: in vivo
[8] = Cmax in common marmoset at 40 mg/kg, po measured on day 1 by […] analysis; type: ADME, organism-based, Callithrix jacchus; set-up: dose 40 mg/kg, route oral; conditions: in vivo; method in brief: as §1
[9] = Cmax in common marmoset at 40 mg/kg, po BID measured on day 7 by […] analysis; type: ADME, organism-based, Callithrix jacchus; set-up: dose 40 mg/kg, route oral; conditions: in vivo
Method in brief: (§3)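 Oral levofloxacin, 40 mg/kg twice daily in banana milkshake for 7 consecutive days. Day-7 sampling: predose and 1, 4 and 8 h (group A, n=3); 0.5, 2, 6 and 12 h (group B, n=3). Lithium-heparin plasma was held at −70°C and quantified by LC-MS/MS-ESI against spiked-plasma standards (0.1–50 μg/ml). PK parameters were derived.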

[10] = Cmax in human at 500 mg, po QD measured on day 10 by […] analysis; conditions: in vivo
Francisella tularensis = assay: Antimicrobial activity against Francisella tularensis SCHU S4 infected in common marmoset assessed as survival of marmoset at 16.5 mg/kg BID for 10 days measured on day 24; type: functional, organism-based; set-up: dose 16.5 mg/kg
[11] = Half life in human at 500 mg, po by LS/MS/MS analysis; type: ADME, organism-based; conditions: in vivo
[12] = Half life in common marmoset at 40 mg/kg, po BID measured on day 1 by […] analysis; type: ADME, organism-based, Callithrix jacchus; set-up: dose 40 mg/kg, route oral; conditions: in vivo; method in brief: as §2
[13] = Half life in Rhesus monkey at 15 mg/kg by LS/MS/MS analysis; type: ADME, organism-based, Macaca mulatta; set-up: dose 15 mg/kg; conditions: in vivo
[14] = Tmax in Rhesus monkey at 15 mg/kg followed by 4 mg/kg in 12 hrs dosing interval by […] analysis; type: ADME, organism-based, Macaca mulatta; conditions: in vivo
[15] = Half life in human at 500 mg, po QD measured on day 10 by LS/MS/MS analysis; type: ADME, organism-based; conditions: in vivo
Rhesus monkey [16] = assay: AUC (0 to infinity) in Rhesus monkey at 15 mg/kg followed by 4 mg/kg in 12 hrs dosing interval by […] analysis; type: ADME, organism-based, Macaca mulatta, Plasma; set-up: dose 15 mg/kg, time infinity; conditions: in vivo
Callithrix jacchus [17] = assay: AUC in common marmoset at 40 mg/kg, po BID measured on day 1 by […] analysis; type: ADME, organism-based, Plasma; set-up: dose 40 mg/kg, route oral; conditions: in vivo; method in brief: as §2
Callithrix jacchus [18] = assay: AUC in common marmoset at 40 mg/kg, po BID measured on day 7 by […] analysis; type: ADME, organism-based, Plasma; set-up: dose 40 mg/kg, route oral; conditions: in vivo; method in brief: as §3
[19] = Cmax in Rhesus monkey at 15 mg/kg by […] analysis; type: ADME, organism-based, Macaca mulatta; set-up: dose 15 mg/kg; conditions: in vivo
Homo sapiens [20] = assay: AUC (0 to infinity) in human at 500 mg, po by […] analysis; type: ADME, organism-based, Plasma; set-up: dose 500 mg, time infinity, route oral; conditions: in vivo
[21] = Tmax in common marmoset at 40 mg/kg, po BID measured on day 7 by […] analysis; type: ADME, organism-based, Callithrix jacchus; set-up: dose 40 mg/kg, route oral; conditions: in vivo; method in brief: as §3
[22] = Tmax in human at 500 mg, po by […] analysis; type: ADME, organism-based; conditions: in vivo
[23] = Cmax in human at 500 mg, po by […] analysis; conditions: in vivo
[24] = Tmax in Rhesus monkey at 15 mg/kg by […] analysis; type: ADME, organism-based, Macaca mulatta; set-up: dose 15 mg/kg; conditions: in vivo
Homo sapiens [25] = assay: AUC (0 to infinity) in human at 500 mg, po QD measured on day 10 by […] analysis; type: ADME, organism-based, Plasma; set-up: dose 500 mg, route oral, time infinity; conditions: in vivo
[26] = Half life in common marmoset at 40 mg/kg, po BID measured on day 7 by […] analysis; type: ADME, organism-based, Callithrix jacchus; set-up: dose 40 mg/kg, route oral; conditions: in vivo; method in brief: as §3

SMILES: C[C@H]1COc2c(N3CCN(C)CC3)c(F)cc3c(=O)c(C(=O)O)cn1c23.C[C@H]1COc2c(N3CCN(C)CC3)c(F)cc3c(=O)c(C(=O)O)cn1c23.O [LEVOFLOXACIN]
- half-life [1]: 3.9 h
- AUC (Rhesus monkey [2]): 21300 ng·h/mL
- Cmax [3]: 16500 ng/mL
- AUC (Callithrix jacchus [4]): 112.4 µg/mL/h
- Tmax [5]: 1.1 h
- half-life [6]: 3.4 h
- Cmax [7]: 5300 ng/mL
- Cmax [8]: 18800 ng/mL
- Cmax [9]: 20900 ng/mL
- Cmax [10]: 5700 ng/mL
- Activity (Francisella tularensis): Active
- half-life [11]: 6.4 h
- half-life [12]: 2.4 h
- half-life [13]: 2 h
- Tmax [14]: 2.2 h
- half-life [15]: 7.6 h
- AUC (Rhesus monkey [16]): 33400 ng·h/mL
- AUC (Callithrix jacchus [17]): 63.6 µg/mL/h
- AUC (Callithrix jacchus [18]): 81.4 µg/mL/h
- Cmax [19]: 5100 ng/mL
- AUC (Homo sapiens [20]): 56300 ng·h/mL
- Tmax [21]: 0.5 h
- Tmax [22]: 1.5 h
- Cmax [23]: 8500 ng/mL
- Tmax [24]: 1.5 h
- AUC (Homo sapiens [25]): 47500 ng·h/mL
- half-life [26]: 2.3 h
